Active and inactive are the calls of the source. The calls are words filed in the database; no cut-off is given here.
How the values were obtained:
Mus musculus [1] = test: Anti-colitis activity in Swiss albino mouse model of DSS-induced acute colitis assessed as colon length at 10 mg/kg, ip administrated for 7 days (reference value: 7.314 +/- 0.1143 cm); assay type: functional
Cannabinoid receptor 2 [2] = target: T1, Cannabinoid receptor 2 (Homo sapiens, UniProt P34972); test: Agonist activity at N-terminal Flag epitope tagged CB2 (unknown origin) expressed in HTLA cells assessed as increase of beta-arrestin recruitment by Tango assay; assay type: cell-based
T1 sequence (P34972 whole entry): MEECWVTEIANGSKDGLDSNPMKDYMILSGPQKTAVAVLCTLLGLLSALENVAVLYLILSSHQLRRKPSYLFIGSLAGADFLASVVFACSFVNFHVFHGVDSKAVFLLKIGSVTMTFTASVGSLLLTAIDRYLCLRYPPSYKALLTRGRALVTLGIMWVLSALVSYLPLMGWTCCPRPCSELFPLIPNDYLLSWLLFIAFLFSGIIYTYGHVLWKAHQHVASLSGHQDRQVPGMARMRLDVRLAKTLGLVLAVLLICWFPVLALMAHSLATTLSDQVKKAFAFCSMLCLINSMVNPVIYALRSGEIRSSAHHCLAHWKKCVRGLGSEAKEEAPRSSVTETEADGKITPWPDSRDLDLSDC
How it was run: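 β-arrestin Tango assay: HTLA cells transfected overnight with GPCR tango constructs, plated at 15,000 cells/well in DMEM with 1% dFBS, recovered ≥6 h. Drugs in Tango buffer (20 mM HEPES, 1x HBSS, pH 7.40) added overnight, full concentration-response (maximum 30 µM). BrightGlo reagent, 20 min room temperature in dark, luminescence read.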

Cannabinoid receptor 1 [3] = target: T2, Cannabinoid receptor 1 (Homo sapiens, UniProt P21554); test: Agonist activity at N-terminal Flag epitope tagged CB1 (unknown origin) expressed in HTLA cells assessed as increase of beta-arrestin recruitment by Tango assay; assay type: cell-based
T2 sequence (P21554 whole entry): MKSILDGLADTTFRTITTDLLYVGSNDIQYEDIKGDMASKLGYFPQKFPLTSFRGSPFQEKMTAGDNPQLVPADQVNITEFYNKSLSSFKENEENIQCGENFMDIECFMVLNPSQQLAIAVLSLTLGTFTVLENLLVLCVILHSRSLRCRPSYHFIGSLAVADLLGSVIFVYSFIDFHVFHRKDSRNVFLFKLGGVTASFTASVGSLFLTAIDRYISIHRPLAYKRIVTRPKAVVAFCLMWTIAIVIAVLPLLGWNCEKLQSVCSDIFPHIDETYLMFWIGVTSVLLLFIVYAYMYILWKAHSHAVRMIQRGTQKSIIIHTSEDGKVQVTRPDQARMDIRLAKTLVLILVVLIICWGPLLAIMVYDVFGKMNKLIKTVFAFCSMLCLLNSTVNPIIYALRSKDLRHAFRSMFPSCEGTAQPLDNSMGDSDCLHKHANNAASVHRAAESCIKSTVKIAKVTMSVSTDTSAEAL
How it was run: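 HTLA cells transfected overnight with GPCR Tango constructs, plated at 15,000 cells/well in DMEM with 1% dFBS and allowed to recover at least 6 h. Compounds in Tango buffer (20 mM HEPES, 1x HBSS, pH 7.40) added overnight, full concentration-response up to 30 µM against CP-55,940 as reference agonist. BrightGlo reagent added for 20 min at room temperature in the dark, then luminescence read.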

Mus musculus [4] = test: Anti-colitis activity in Swiss albino mouse model of DSS-induced acute colitis assessed as reduction in DSS-induced oedema in colon at 10 mg/kg, ip administrated for 7 days by H and E staining based light microscopic method; assay type: functional, organism-based
How it was run: (§1)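 DSS colitis (3% DSS, 7 days) in male Swiss albino mice with daily ip 10 mg/kg in 4% DMSO/2% tween/saline. Distal colon fixed in 10% formol saline 24 h, paraffin-embedded, 4 µm sections, H&E, light microscopy scored for epithelial ulceration/desquamation, mucosal and submucosal infiltration, submucosal oedema, haemorrhage, lymphoid hyperplasia.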

Cannabinoid receptor 1 [5] = target: T2, Cannabinoid receptor 1; test: Displacement of [3H]CP55940 from recombinant human CB1R expressed in HEK293 cell membranes at 10 uM incubated for 90 mins relative to control
Mus musculus [6] = test: Anti-inflammatory activity in Swiss albino mouse model of DSS-induced acute colitis as IL1beta level in colon tissue at 10 mg/kg, ip administrated for 7 days by ELISA (reference value: 140.9 +/- 8.551 pg/mg); assay type: functional
Cannabinoid receptor 2 [7] = target: T1, Cannabinoid receptor 2; test: Antagonist activity at N-terminal Flag epitope tagged CB2 (unknown origin) expressed in HTLA cells assessed as decrease in CP55940-induced beta-arrestin recruitment pretreated with non-selective cannabinoid receptor agonist CP55940 for 30 mins and measured after 20 mins by Tango assay; assay type: cell-based
Cannabinoid receptor 2 [8] = target: T1, Cannabinoid receptor 2; test: Displacement of [3H]CP55940 from recombinant human CB2R expressed in HEK293 cell membranes at 10 uM incubated for 90 mins relative to control
Mus musculus [9] = test: Anti-colitis activity in Swiss albino mouse model of DSS-induced acute colitis assessed as reduction in DSS-induced haemorrhage in colon at 10 mg/kg, ip administrated for 7 days by H and E staining based light microscopic method; assay type: functional, organism-based; how it was run: as §1
Homo sapiens = species on record: Homo sapiens; test: Selectivity index, ratio of Ki for recombinant human CB1R expressed in HEK293 cell membranes to Ki for recombinant human CB2R expressed in HEK293 cell membranes; assay type: cell-based
Mus musculus [10] = test: Anti-colitis activity in Swiss albino mouse model of DSS-induced acute colitis assessed as reduction in DSS-induced inflammatory cells infiltration in the submucosa in colon at 10 mg/kg, ip administrated for 7 days by H and E staining based light microscopic method; assay type: functional, organism-based; how it was run: as §1
Mus musculus [11] = test: Anti-inflammatory activity in Swiss albino mouse model of DSS-induced acute colitis as TNFalpha level in colon tissue at 10 mg/kg, ip administrated for 7 days by ELISA (reference value: 102.4 +/- 5.043 pg/mg); assay type: functional
Mus musculus [12] = test: Anti-colitis activity in Swiss albino mouse model of DSS-induced acute colitis assessed as disease activity index at 10 mg/kg, ip administrated for 7 days (reference value: 7.143 +/- 1.29); assay type: functional
Mus musculus [13] = test: Anti-colitis activity in Swiss albino mouse model of DSS-induced acute colitis assessed as reduction in DSS-induced lymphoid hyperplasia in the sub-musoca in colon at 10 mg/kg, ip administrated for 7 days by H and E staining based light microscopic method; assay type: functional, organism-based; how it was run: as §1
Cannabinoid receptor 1 [14] = target: T2, Cannabinoid receptor 1; test: Antagonist activity at N-terminal Flag epitope tagged CB1 (unknown origin) expressed in HTLA cells assessed as decrease in CP55940-induced beta-arrestin recruitment pretreated with non-selective cannabinoid receptor agonist CP55940 for 30 mins and measured after 20 mins by Tango assay; assay type: cell-based
Mus musculus [15] = test: Anti-colitis activity in Swiss albino mouse model of DSS-induced acute colitis assessed as reduction in DSS-induced desquamation in lining of mucosal epithelium in colon tissue at 10 mg/kg, ip administrated for 7 days by H and E staining based light microscopic method; assay type: functional, organism-based; how it was run: as §1
Cannabinoid receptor 2 [16] = target: T1, Cannabinoid receptor 2; test: Agonist activity at recombinant human CB2R expressed in CHOK1 cells assessed as inhibition of NKH477-stimulated intracellular cAMP levels after 30 mins by chemiluminescent detection based cAMP Hunter assay; assay type: functional, cell-based
How it was run: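 CHO-K1 cells overexpressing human CB2R, plated 30,000 cells/well, overnight 37 °C, 5% CO2. Compound dose-responses incubated 30 min at 37 °C with NKH-477 (25 µM) to stimulate adenylate cyclase. Enzyme fragment complementation chemiluminescence read. Normalised to NKH-477 alone as 100%; mean ± SEM of three independent experiments in triplicate.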

Mus musculus [17] = test: Anti-colitis activity in Swiss albino mouse model of DSS-induced acute colitis assessed as reduction in DSS-induced ulceration in distal part of colon at 10 mg/kg, ip administrated for 7 days by H and E staining based light microscopic method; assay type: functional, organism-based; how it was run: as §1

## CCCCCn1/c(=N/C(=O)c2cccc(C(F)(F)F)c2)sc2ccccc21
Mus musculus [1]
  Activity: 6.729 cm
Cannabinoid receptor 2 [2]
  EC50: 129 nM
Cannabinoid receptor 1 [3]
  EC50: > 30000 nM
Mus musculus [4]
  Activity: Active
Cannabinoid receptor 1 [5]
  Activity: Active
Mus musculus [6]
  Activity: 102.4 pg/mg
Cannabinoid receptor 2 [7]
  EC50: > 30000 nM
Cannabinoid receptor 2 [8]
  Activity: Active
Mus musculus [9]
  Activity: Active
Homo sapiens
  Ratio Ki: 429
Mus musculus [10]
  Activity: inactive
Mus musculus [11]
  Activity: 58.71 pg/mg
Mus musculus [12]
  Activity_index: 3.286
Mus musculus [13]
  Activity: Active
Cannabinoid receptor 1 [14]
  EC50: > 30000 nM
Mus musculus [15]
  Activity: Active
Cannabinoid receptor 2 [16]
  EC50: 306 nM
Mus musculus [17]
  Activity: Active

— ChEMBL document CHEMBL4364306, “Structure-activity relationships of thiazole and benzothiazole derivatives as selective cannabinoid CB2 agonists with in vivo anti-inflammatory properties” (Eur J Med Chem, 2019)
